High-throughput results: PubChem BioAssay, several laboratories
An excerpt weighted towards active compounds, which were near 3% of everything screened.
Lipid droplet: modulators of hepatic lipid droplet formation | AML12 mouse hepatocytes, oleate lipid droplets, BODIPY imaging | inhibition, % at 6.5 µM | actives 0.4% (n = 240,000) | AID 1656;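 active = lipid droplet intensity inhibited by at least 50%, with more than 500 cells counted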
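Assay system: AML12 mouse liver cells | Compound dosing: One dose, 6.5 µM compound | Read-out basis: Droplet intensity reduction, % inhibition | Measured by: Fluorescence imaging, 20x objective, two fields per well | Schedule: Overnight treatment with compound plus oleate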
aDG glyco act: increases alpha dystroglycan glycosylation; AID 624168; actives 0.22% (n = 360,000); Pro5-aDG cells, alpha-DG glycosylation AlphaScreen (IIH6); 0% Pro5, 100% B10-LARGE cell signal; activation, % at 10 µM;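 active = activation of at least 8% versus controls, or a plate z-score of at least 8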;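 also: Pro5 are CHO cells carrying HIG-tagged alpha-DG that lacks glycosylation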
NR3A LBD binder: NR3A (human) ligand-binding domain modulation; NR3A LBD differential scanning fluorimetry, Tm shift; 0% = protein alone, 100% = glycine-bound protein; Tm shift relative to glycine control, % at 25 µM; actives 2.5% (n = 340,000);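 active = melting temperature shift of at least 10% of the positive control shift, at one fixed dose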
NPR2 activator: GC-B (human) receptor activation; P20594; actives 0.11% (n = 370,000); HEK293-GC-B cells, CNP EC30, cGMP TR-FRET; 0% at EC30 CNP, 100% saturating CNP; activation, % at 10 µM;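 active = activation at 10 µM reaching about 35% in either raw or pattern-adjusted values, limit read from the data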
JMJD2C inh: inhibitors of human GASC-1 (JMJD2C) demethylase; GST-JMJD2C(1-420) H3K9me3 demethylation, DELFIA europium; inhibition, % at 2.35 µM; actives 0.069% (n = 330,000);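 active = more than half of a compound's replicate wells show inhibition beyond 50%, single wells judged on their own value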;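 also: signal counts dimethyl H3K9 product captured on neutravidin plate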
Target sequence (Q9H3R0 1-420 limits assumed): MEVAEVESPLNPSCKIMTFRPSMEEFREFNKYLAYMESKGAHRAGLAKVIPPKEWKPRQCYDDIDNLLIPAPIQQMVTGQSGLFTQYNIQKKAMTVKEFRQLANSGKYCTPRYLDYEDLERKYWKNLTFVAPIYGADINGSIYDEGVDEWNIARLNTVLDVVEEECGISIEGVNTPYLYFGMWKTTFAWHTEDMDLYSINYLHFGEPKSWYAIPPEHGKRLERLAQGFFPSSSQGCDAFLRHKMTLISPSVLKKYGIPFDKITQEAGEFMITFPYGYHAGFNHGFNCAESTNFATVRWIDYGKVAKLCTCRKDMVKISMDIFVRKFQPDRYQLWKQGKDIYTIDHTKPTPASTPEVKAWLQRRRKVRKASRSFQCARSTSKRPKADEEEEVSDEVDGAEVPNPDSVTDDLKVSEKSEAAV
GC-A act: GC-A (human) enzyme activation; activation, % at 10 µM; HEK293 GC-A cells, cGMP TR-FRET, EC30 ANP; 0% at EC30 ANP, 100% saturating ANP; AID 1671463; actives 0.14% (n = 370,000); P16066; in the data active = activation above about 40%
Numbers stand for hits; - = inactive; . = not tested or not shown.

SMILES	Lipid droplet	aDG glyco act	NR3A LBD binder	NPR2 activator	JMJD2C inh	GC-A act
O=C(Nc1nccs1)C1CCN(S(=O)(=O)c2ccc3c(c2)OCCCO3)CC1	.	-	14	-	-	-
O=C(NCCC(=O)N1CCCC(C(F)(F)F)C1)c1ccccc1Cl (stereo not drawn)	-	-	-	-	-	-
C[C@@H]1CN([C@@H](C)CO)C(=O)CCCn2cc(nn2)CO[C@H]1CN(C)S(C)(=O)=O	.	.	.	-	.	-
Fc1ccc(Nc2nc(NCc3ccco3)c3ccccc3n2)cc1	-	-	10	-	-	-
COc1ccc(CC(=O)N2CCC(n3nccc3NC(=O)C3CCOC3)CC2)cc1 (stereo not drawn)	-	-	-	-	-	-
FC(F)(F)c1cccc(NC(=S)Nc2ccc(Cl)c(Cl)c2)c1	-	-	19	-	-	-
CCc1cc(/C(Cc2ccc3ccccc3n2)=N\O)c(O)cc1O	.	-	29	-	-	-
O=C(Nc1ccc(-c2nc3cccnc3s2)cc1)c1ccco1	-	-	12	-	-	-
O=C(O)c1ccc(-c2ccc(-c3ccccc3)cc2)s1	-	-	.	.	-	.
CCc1ccccc1NCC(=O)Nc1ccc(Cl)c(C(F)(F)F)c1	-	-	21	-	-	-
CCSC1=NSC2=NC(=O)/C(=C\c3coc4ccccc4c3=O)C(=N)N12	-	-	10.9	-	-	-
O=C(Cc1ccc(Nc2nc3ccc(Br)cc3[nH]2)cc1)NCCc1cccs1	-	-	-	-	-	-
O=C(Nc1ccc(Cl)cc1)Nc1ccc2c(c1)OCO2	-	-	-	-	-	-
CCOc1ccc(/C=C/C(=O)Nc2ccc(OC)cc2[N+](=O)[O-])cc1	.	-	28	-	-	-
COC(=O)C1CN(Cc2ccc(OC)cc2)CCS(=O)(=O)N1Cc1cn(Cc2ccc(OC)cc2)nn1 (stereo not drawn)	.	.	.	-	.	-
CCOC(=O)c1sc(=S)n(-c2cc(F)ccc2F)c1N	.	-	14	-	-	-
O=C(Nc1cccc([N+](=O)[O-])c1)c1ccc(-c2ccccc2)cc1	-	-	25	-	-	-
COc1cc([N+](=O)[O-])ccc1NC(=S)Nc1cc(C(=O)OC(C)C)cc(C(=O)OC(C)C)c1	-	-	11.9	-	-	-
COc1ccc(NC(=O)c2cc(-c3cc(F)ccc3OC)n[nH]2)c(C)c1	.	-	.	71	.	55
COc1cccc(CN[C@@H]2CC[C@@]34CCCN3C(=O)CCC[C@H]4C2)c1	.	.	.	-	.	-
O=C(Nc1ccc(S(=O)(=O)Nc2cnc3ccccc3n2)cc1)c1cccc(OC(F)F)c1	-	-	11	-	-	-
CCC/C=C1/CCCOC(C(=O)NCc2ccc(S(C)(=O)=O)cc2)(C(F)(F)F)C1 (stereo not drawn)	.	-	-	-	-	-
CSc1ccccc1NC(=S)NCc1ccc(Cl)cc1	-	-	-	-	-	-
COc1cc(OC)cc(-c2cc(N)n(S(=O)(=O)Cc3ccccc3)n2)c1	.	-	-	-	-	-
COc1ccc(O)c(/C=C2/SC(=S)N(Cc3ccccc3)C2=O)c1	-	-	15.6	-	-	-
SMILES	Lipid droplet	aDG glyco act	NR3A LBD binder	NPR2 activator	JMJD2C inh	GC-A act
COc1ccc(Nc2ccnc(Nc3ccc(OC)cc3)n2)cc1	-	-	-	-	-	-
COc1ccc(Oc2ccc(/C=C/C(=O)c3ccc(O)cc3)cc2[N+](=O)[O-])cc1	-	-	20	-	-	-
COc1cc2cc(CN(Cc3cccs3)C(=S)Nc3ccccc3)c(=O)[nH]c2cc1OC	-	-	17	-	-	-
COc1ccc(NC(=O)c2ccc(NS(=O)(=O)c3c(C)noc3C)cc2)cc1OC	.	-	-	-	-	-
Clc1nssc1=Nc1ccc(Br)cc1	-	-	-	-	-	-
CCN(CC)c1ccc(C=Nc2ccc(C)cc2)c(O)c1	-	-	13.1	-	-	-
Cc1ccc(NC(=O)CN2C(=O)NC(Cc3c[nH]c4ccccc34)C2=O)cc1S(=O)(=O)N1CCCCC1 (stereo not drawn)	-	-	12	-	-	-
COc1ccc(Nc2cc(Nc3ccccc3)ncn2)cc1	-	-	31	-	-	-
O=C(COC(=O)C1COc2ccccc2O1)Nc1ccc(Cl)cc1 (stereo not drawn)	.	-	-	-	-	-
CC(C)COC(=O)N(C)C[C@H]1OCc2cnnn2CCCC(=O)N([C@H](C)CO)C[C@@H]1C	.	-	.	-	.	-
Cc1ccc(C(=O)C(C)OC(=O)Cn2cnc3c2c(=O)n(C)c(=O)n3C)cc1 (stereo not drawn)	.	-	-	-	-	-
COc1cc(N/C(=C\C(=O)c2ccccc2)c2ccccc2)ccc1Cl	.	.	.	-	.	-
Oc1ccc(-c2csc(Nc3cccc4ccccc34)n2)cc1O	-	-	-	-	-	-
O=C(Nc1ccc(/C=C/c2nc3ccccc3o2)cc1)c1cccc(C(F)(F)F)c1	.	-	17	-	-	-
Cc1[nH][nH]c(=O)c1C(c1c(C)[nH][nH]c1=O)c1cn(C)c2ccccc12	-	-	-	-	.	-
COc1cc(OC)c(NC(=O)C(Sc2nc(C)cc(C)c2C#N)c2ccccc2)cc1Cl (stereo not drawn)	.	.	.	-	.	-
Cc1cccc2sc(NC(=O)c3ccc(Cl)s3)nc12	.	-	-	-	-	-
Cc1ccc(C(=O)/C=C/Nc2cccc(O)c2)cc1	-	-	10	-	-	-
CC(C)CC1=NN2C(=N)/C(=C\c3coc4ccccc4c3=O)C(=O)N=C2S1	-	-	-	-	-	-
O=C(/C=C/c1ccc(O)c([N+](=O)[O-])c1)c1ccc2ccccc2c1	-	-	-	-	-	-
O=C(COC(=O)c1ccc2[nH]c3c(c2c1)CCCC3)Nc1ccccc1	-	-	21.6	-	-	-
COc1ccc(/C=C2/C(=O)N(c3c(F)c(F)c(F)c(F)c3F)N=C2C)cc1	-	-	-	-	-	46.5
CCOC(=O)c1ccc(NC(=O)Cn2c(C)nc3c(sc(=S)n3CC)c2=O)cc1	-	-	-	-	-	-
CCOC(=O)c1cccc(NC(=O)CN(C)S(=O)(=O)c2ccc(C)c(C)c2)c1	.	.	.	-	.	-
CCOC(=O)[C@]12CCCC=C1N(CCCOC)C(=O)[C@@H]2CC(=O)NCC12CC3CC(CC(C3)C1)C2	.	.	.	-	.	-
O=S(=O)(NCC(c1ccccc1)N1CCC(O)CC1)c1ccc(Cl)cc1 (stereo not drawn)	-	-	-	-	-	-
